{
  "source": "ChEMBL document CHEMBL1152365",
  "about": "“First experimental identification of Ras-inhibitor binding interface using a water-soluble Ras ligand” (Bioorg Med Chem Lett, 2009)",
  "key": {"[1]": {"experiment": "Solubility in TRIS buffer", "type": "physicochemical"}, "[2]": {"target": "GTPase HRas (Homo sapiens) (UniProt P01112)", "sequence (P01112 whole entry, looked up)": "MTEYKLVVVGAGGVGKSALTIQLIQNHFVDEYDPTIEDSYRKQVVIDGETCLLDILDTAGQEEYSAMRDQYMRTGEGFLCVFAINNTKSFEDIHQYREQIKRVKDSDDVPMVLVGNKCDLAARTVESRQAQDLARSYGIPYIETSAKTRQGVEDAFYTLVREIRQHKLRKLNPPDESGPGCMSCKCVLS", "experiment": "Binding affinity to H-Ras(1-166) expressed in BL21 De3 Escherichia coli by isothermal titration calorimetric study"}, "[3]": {"target": "GTPase HRas (Homo sapiens) (UniProt P01112)", "experiment": "Binding affinity to H-Ras expressed in BL21 De3 Escherichia coli assessed as damage to protein structure by circular dichroism"}, "[4]": {"target": "T1, Ras-specific guanine nucleotide-releasing factor 1 (Homo sapiens) (UniProt Q13972)", "T1 sequence (whole entry)": "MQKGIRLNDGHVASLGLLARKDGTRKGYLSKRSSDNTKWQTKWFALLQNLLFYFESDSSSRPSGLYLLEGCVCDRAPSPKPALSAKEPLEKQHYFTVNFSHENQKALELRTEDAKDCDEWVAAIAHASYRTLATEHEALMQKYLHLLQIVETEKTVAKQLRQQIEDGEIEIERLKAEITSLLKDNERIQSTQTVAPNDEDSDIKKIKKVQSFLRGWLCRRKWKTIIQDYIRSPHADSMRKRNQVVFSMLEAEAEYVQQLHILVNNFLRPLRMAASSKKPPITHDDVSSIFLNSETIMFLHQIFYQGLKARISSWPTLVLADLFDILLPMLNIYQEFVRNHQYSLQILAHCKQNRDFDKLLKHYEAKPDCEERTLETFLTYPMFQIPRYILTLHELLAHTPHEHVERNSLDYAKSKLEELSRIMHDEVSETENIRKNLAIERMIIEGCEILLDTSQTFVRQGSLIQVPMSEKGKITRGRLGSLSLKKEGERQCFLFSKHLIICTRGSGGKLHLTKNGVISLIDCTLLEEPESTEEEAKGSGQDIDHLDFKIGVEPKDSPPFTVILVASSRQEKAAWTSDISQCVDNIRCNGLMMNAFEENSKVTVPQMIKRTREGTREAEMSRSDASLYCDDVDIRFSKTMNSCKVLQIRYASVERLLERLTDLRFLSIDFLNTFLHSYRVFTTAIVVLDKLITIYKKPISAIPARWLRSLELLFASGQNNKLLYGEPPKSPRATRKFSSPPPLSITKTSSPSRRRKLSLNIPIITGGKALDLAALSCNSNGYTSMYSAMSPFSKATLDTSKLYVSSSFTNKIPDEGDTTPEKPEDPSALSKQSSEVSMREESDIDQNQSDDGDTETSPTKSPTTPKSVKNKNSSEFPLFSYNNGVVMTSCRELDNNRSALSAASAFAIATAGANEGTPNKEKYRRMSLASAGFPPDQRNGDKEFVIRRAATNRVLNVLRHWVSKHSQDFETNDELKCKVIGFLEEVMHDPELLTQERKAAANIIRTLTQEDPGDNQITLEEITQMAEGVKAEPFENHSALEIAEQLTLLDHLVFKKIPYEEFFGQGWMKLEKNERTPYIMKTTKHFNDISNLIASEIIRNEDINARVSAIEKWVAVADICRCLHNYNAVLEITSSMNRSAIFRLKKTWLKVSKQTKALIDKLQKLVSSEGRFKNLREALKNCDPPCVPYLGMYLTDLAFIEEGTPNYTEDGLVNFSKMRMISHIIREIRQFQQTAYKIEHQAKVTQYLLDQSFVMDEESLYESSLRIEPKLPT", "experiment": "Inhibition of GST-tagged Ras-GRF1-catalyzed exchange of bound GDP on histidine-tagged recombinant H-Ras expressed in Escherichia coli M15 at 100 uM by luminescence spectrometry", "how_it_was_run": "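GDP-to-mantGDP exchange measured on 0.25 µM H-Ras·GDP with […] mantGDP and 0.0625 µM RasGRF1, with compound at 0, 50, 100, 250 or 500 µM. Fluorescence read every second for at least 1500 s. Initial rate taken as first derivative at time 0 and normalized to the no-compound control set at 100. Mean of at least three independent experiments.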"}, "[5]": {"system": "NIH3T3", "experiment": "Antiproliferative activity against mouse NIH/3T3 cells assessed as morphological changes at 150 uM after 48 hrs", "type": "functional, cell-based"}, "[6]": {"experiment": "Solubility in water", "type": "physicochemical", "details": "buffer"}, "[7]": {"experiment": "Chemical stability at neutral pH by HPLC analysis", "type": "physicochemical", "how_it_was_run": "(§1)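 Stability assessed by TLC and HPLC after storage at neutral pH for months.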"}, "[8]": {"experiment": "Chemical stability at neutral pH by TLC analysis", "type": "physicochemical", "how_it_was_run": "as §1"}, "[9]": {"target": "GTPase HRas (Homo sapiens) (UniProt P01112)", "experiment": "Binding affinity to H-Ras expressed in BL21 De3 Escherichia coli assessed as induction of protein denaturation by circular dichroism"}, "[10]": {"target": "GTPase HRas (Homo sapiens) (UniProt P01112)", "experiment": "Binding affinity to hexa-histidine tagged H-Ras.GDP(1-166) expressed in BL21 De3 Escherichia coli by NMR binding experiment"}, "[11]": {"system": "NIH3T3", "experiment": "Antiproliferative activity against mouse NIH/3T3 cells at 450 uM after 24 hrs by coulter counter", "type": "functional, cell-based"}, "[12]": {"system": "NIH3T3", "experiment": "Antiproliferative activity against mouse NIH/3T3 cells at 150 uM after 24 hrs by coulter counter", "type": "functional, cell-based"}},
  "note": "Active and inactive are the calls of the source. The rule behind the calls is not given here.",
  "data": [
    {"smiles": "OC[C@H]1O[C@@H](N(Cc2ccc(O)c(O)c2)OCc2ccccc2)[C@H](O)[C@@H](O)[C@@H]1O", "values": [
      {"measurement": "solubility", "setting": "[1]", "result": "Soluble"},
      {"measurement": "Activity", "setting": "[2]", "result": 37, "unit": "µM"},
      {"measurement": "Activity", "setting": "[3]", "result": "inactive"},
      {"measurement": "inhibition", "setting": "[4]", "result": 50, "unit": "%"},
      {"measurement": "Activity", "setting": "[5]", "result": "Active"},
      {"measurement": "solubility", "setting": "[6]", "result": "Soluble"},
      {"measurement": "Stability", "setting": "[7]", "result": "Stable"},
      {"measurement": "Stability", "setting": "[8]", "result": "Stable"},
      {"measurement": "Activity", "setting": "[9]", "result": "inactive"},
      {"measurement": "Activity", "setting": "[10]", "result": "Active"},
      {"measurement": "Activity", "setting": "[11]", "result": "Active"},
      {"measurement": "Activity", "setting": "[12]", "result": "Active"}
    ]}
  ]
}
